In ChEMBL document CHEMBL1122940, “Cyclic guanidines. 17. Novel (N-substituted amino)imidazo[2,1-b]quinazolin-2 ones: water-soluble platelet aggregation inhibitors” (J Med Chem, 1985):

Key:
[1] = test system: Rattus norvegicus; test: Ex vivo in vitro inhibition of blood platelet aggregation (ADP) in rats at oral dose 10 mg/kg 1 hour before the test; type: functional
[2] = test system: Rattus norvegicus; test: Ex vivo inhibition of blood platelet aggregation (collagen) in rats at oral dose 10 mg/kg 1 hour before the test; type: functional
[3] = species on record: Rattus norvegicus; test: In vitro inhibition of blood platelet aggregation (collagen) in rats; type: functional
[4] = species on record: Rattus norvegicus; test: In vitro inhibition of blood platelet aggregation (ADP) in rats; type: functional
[5] = test system: Rattus norvegicus; test: Duration of inhibition of blood platelet aggregation in rats (ADP) 3 hours after oral administration at dose 10 mg/kg; type: functional
Summary of the method: (§1)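 Rats got a single oral dose of 10 mg/kg, and controls got vehicle alone. Blood was collected 3 h later and aggregation was run ex vivo. Collagen-induced aggregation was read as ΔA/min and ADP-induced aggregation as ΔA. Values are mean ± SD of five animals, with percent inhibition versus vehicle control.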

[6] = test system: Rattus norvegicus; test: Decrease in systolic BP 5 hours after oral administration at dose 50 mg/kg; type: functional
[7] = test system: Rattus norvegicus; test: Change in heart rate 3 hours after oral administration at dose 50 mg/kg; type: functional
[8] = test system: Rattus norvegicus; test: Decrease in systolic BP 3 hours after oral administration at dose 50 mg/kg; type: functional
[9] = test system: Rattus norvegicus; test: Change in heart rate 7 hours after oral administration at dose 50 mg/kg; type: functional
[10] = test system: Rattus norvegicus; test: Change in heart rate 5 hours after oral administration at dose 50 mg/kg; type: functional
[11] = test system: Rattus norvegicus; test: Decrease in systolic BP 7 hours after oral administration at dose 50 mg/kg; type: functional
[12] = test system: Rattus norvegicus; test: Decrease in systolic BP 1 hour after oral administration at dose 50 mg/kg; type: functional
[13] = test system: Rattus norvegicus; test: Duration of inhibition of blood platelet aggregation in rats (collagen) 3 hours after oral administration at dose 10 mg/kg; type: functional; summary of the method: as §1
[14] = test system: Rattus norvegicus; test: Change in heart rate 2 hours after oral administration at dose 50 mg/kg; type: functional
[15] = test system: Rattus norvegicus; test: Decrease in systolic BP 2 hours after oral administration at dose 50 mg/kg; type: functional
[16] = test system: Rattus norvegicus; test: Change in heart rate 1 hour after oral administration at dose 50 mg/kg; type: functional
[17] = test system: Rattus norvegicus; test: Inhibition of blood platelet aggregation in rats (collagen) after intravenous infusion at dose 10 mg/kg after 10 min; type: functional
Summary of the method: (§2)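 Compounds were dissolved in physiological saline and infused continuously through the femoral vein into fed rats under pentobarbital anesthesia, at 1 mg/kg over 15 min or 10 mg/kg over 10 min. Citrated cardiac blood was drawn 15 or 10 min later, and aggregation was measured as in the in vitro test. Collagen was read as ΔA/min and ADP as ΔA. Values are mean ± SD of five animals, as percent inhibition versus control.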

[18] = test system: Rattus norvegicus; test: Inhibition of blood platelet aggregation in rats (ADP) after intravenous infusion at dose 10 mg/kg after 10 min; type: functional; summary of the method: as §2
[19] = test system: Rattus norvegicus; test: Ex vivo inhibition of blood platelet aggregation (collagen) in rats at oral dose 10 mg/kg 1 hour before the test; Platelet aggregation could not be measured optically because this compound causes hemolysis; type: functional, organism-based; parameters: dose 10 mg/kg
[20] = test system: Rattus norvegicus; test: Ex vivo in vitro inhibition of blood platelet aggregation (ADP) in rats at oral dose 10 mg/kg 1 hour before the test; Platelet aggregation could not be measured optically because this compound causes hemolysis; type: functional, organism-based; parameters: dose 10 mg/kg
[21] = test system: Rattus norvegicus; test: Inhibition of blood platelet aggregation in rats (collagen) after intravenous infusion at dose 1 mg/kg after 15 min; type: functional; summary of the method: as §2
[22] = test system: Rattus norvegicus; test: Inhibition of blood platelet aggregation in rats (ADP) after intravenous infusion at dose 1 mg/kg after 15 min; type: functional; summary of the method: as §2
[23] = test system: Rattus norvegicus; test: Duration of inhibition of blood platelet aggregation in rats (collagen) 3 hr after oral administration at dose 10 mg/kg; type: functional; summary of the method: as §1
[24] = test system: Rattus norvegicus; test: Ex vivo in vitro inhibition of blood platelet aggregation (ADP) in rats at oral dose 10 mg/kg 1 hour before the tes; type: functional

| SMILES | EC50 [3] [nM] | EC50 [4] [nM] | platelet aggregation [1] | platelet aggregation rate [2] | other results |
| --- | --- | --- | --- | --- | --- |
| O=C1CN2Cc3c(sc4c3CCCC4)N=C2N1 | 100 |  | 0.112 ΔA | 0.073 ΔA/min |  |
| O=C1CN2Cc3c(cccc3N3CCCCC3)NC2=N1 | 20000 | 22500 |  |  |  |
| CCN(CC)c1ccc2c(c1Cl)CN1CC(=O)NC1=N2 | 1300 | 5600 | 0.201 ΔA | 0.041 ΔA/min |  |
| O=C1CN2Cc3c(ccc(N4CCCCC4)c3Cl)NC2=N1 | 1200 | 7900 |  |  |  |
| O=C1CN2Cc3c(Cl)cc(N4CCCCC4)cc3N=C2N1 |  | 350000 |  |  |  |
| Nc1ccc2c(c1)CN1CC(=O)NC1=N2 | 16000 | 170000 |  |  |  |
| CN(Cc1ccccc1)c1ccc2c(c1)CN1CC(=O)NC1=N2 |  | 26000 |  |  |  |
| Cc1cc2c(cc1N1CCCCC1)NC1=NC(=O)CN1C2 |  | 220000 |  |  |  |
| Cc1cc2c(cc1N1CCCCC1)CN1CC(=O)NC1=N2 | 580 | 5400 |  |  | Inhibition [19]: Platelet aggregation could not be measured optically because this compound causes hemolysis; Inhibition [20]: Platelet aggregation could not be measured optically because this compound causes hemolysis |
| O=C1CN2Cc3ccc(N4CCCCC4)cc3N=C2N1 | 8000 | 46000 |  |  |  |
| CN(C)c1cc(Cl)c2c(c1)NC1=NC(=O)CN1C2 |  | 290000 |  |  |  |
| O=C1CN2Cc3ccc(N4CCOCC4)cc3N=C2N1 |  | 96000 |  |  |  |
| CN(C)c1ccc2c(c1Cl)CN1CC(=O)NC1=N2 | 1200 | 7000 | 0.098 ΔA | 0.019 ΔA/min | Change in BP [6]: 36 mmHg; Change in heart rate [7]: 43%; platelet aggregation rate [17]: 0 ΔA/min; platelet aggregation [18]: 0.208 ΔA; Change in BP [8]: 35 mmHg; Change in heart rate [9]: 38%; Change in heart rate [10]: 41%; Change in BP [11]: 34 mmHg; Change in BP [12]: 45 mmHg; Change in heart rate [14]: 46%; Change in BP [15]: 43 mmHg; Change in heart rate [16]: 46% |
| CN1CCN(c2ccc3c(c2Cl)CN2CC(=O)NC2=N3)CC1 | 3000 | 8000 | 0.189 ΔA | 0.149 ΔA/min |  |
| O=C1CN2Cc3c(ccc(Cl)c3Cl)N=C2N1 [ANAGRELIDE] |  |  |  | 0.067 ΔA/min | platelet aggregation [24]: 0.248 ΔA |
| CNc1ccc2c(c1)CN1CC(=O)NC1=N2 |  | 24000 |  |  |  |
| CN(C)c1ccc2c(c1)CN1CC(=O)NC1=N2 | 1400 | 5400 | 0.193 ΔA | 0.071 ΔA/min | platelet aggregation [5]: 0.16 ΔA; platelet aggregation rate [21]: 0.058 ΔA/min; platelet aggregation [22]: 0.142 ΔA; platelet aggregation rate [23]: 0.154 ΔA/min |

More lines, in order of falling EC50 [4], values ahead:

| EC50 [3] [nM] | EC50 [4] [nM] | SMILES | platelet aggregation [1] | platelet aggregation rate [2] | other results |
| --- | --- | --- | --- | --- | --- |
| 2000 | 5000 | O=C1CN2Cc3cc(N4CCOCC4)ccc3N=C2N1 | 0.201 ΔA | 0.154 ΔA/min | platelet aggregation rate [17]: 0.09 ΔA/min; platelet aggregation [18]: 0.202 ΔA |
| 1400 | 4000 | CC1CCCCN1c1ccc2c(c1Cl)CN1CC(=O)NC1=N2 (stereo not drawn) |  |  |  |
| 2300 | 4000 | CC1CCN(c2ccc3c(c2Cl)CN2CC(=O)NC2=N3)CC1 |  |  |  |
| 330 | 3800 | O=C1CN2Cc3cc(N4CCCCC4)ccc3N=C2N1 | 0.121 ΔA | 0.068 ΔA/min | platelet aggregation [5]: 0.158 ΔA; platelet aggregation rate [21]: 0 ΔA/min; Change in BP [6]: 12 mmHg; Change in heart rate [7]: 27%; Change in BP [8]: 12 mmHg; platelet aggregation [22]: 0.116 ΔA; Change in heart rate [9]: 17%; Change in heart rate [10]: 25%; Change in BP [11]: 9 mmHg; Change in BP [12]: 18 mmHg; platelet aggregation rate [23]: 0.118 ΔA/min; Change in heart rate [14]: 32%; Change in BP [15]: 12 mmHg; Change in heart rate [16]: 27% |
| 2700 | 3000 | O=C1CN2Cc3c(ccc(N4CCCC4)c3Cl)NC2=N1 |  |  |  |
| 18000 | 2800 | CC1CCN(c2ccc3c(c2)CN2CC(=O)NC2=N3)CC1 | 0.188 ΔA | 0.122 ΔA/min |  |
| 1500 | 2700 | CN(C)c1cccc2c1CN1CC(=O)NC1=N2 |  |  |  |
| 1900 | 2600 | O=C1CN2Cc3cc(N4CCCC4)ccc3N=C2N1 |  |  |  |
| 1700 | 2000 | CC1CCCCN1c1ccc2c(c1)CN1CC(=O)NC1=N2 (stereo not drawn) |  | 0.145 ΔA/min | platelet aggregation [24]: 0.19 ΔA |
| 440 | 1100 | CN(C)c1cc2c(cc1Cl)NC1=NC(=O)CN1C2 | 0.15 ΔA | 0.082 ΔA/min | platelet aggregation [5]: 0.171 ΔA; Change in BP [6]: 28 mmHg; Change in heart rate [7]: 47%; Change in BP [8]: 26 mmHg; Change in heart rate [9]: 41%; Change in heart rate [10]: 46%; Change in BP [11]: 23 mmHg; Change in BP [12]: 30 mmHg; platelet aggregation rate [13]: 0.136 ΔA/min; Change in heart rate [14]: 50%; Change in BP [15]: 27 mmHg; Change in heart rate [16]: 42% |
| 460 | 400 | O=C1CN2Cc3cc(N4CCCCC4)c(Cl)cc3N=C2N1 | 0.137 ΔA | 0.039 ΔA/min | platelet aggregation [5]: 0.189 ΔA; platelet aggregation rate [23]: 0.18 ΔA/min |
| 100 | 360 | O=C1CN2Cc3cc(N4CCOCC4)c(Cl)cc3N=C2N1 | 0.122 ΔA | 0.055 ΔA/min |  |
